Experiment [1] addresses T1, 5-hydroxytryptamine receptor 1A (Rattus norvegicus, UniProt P19327).
T1 sequence (P19327 whole entry): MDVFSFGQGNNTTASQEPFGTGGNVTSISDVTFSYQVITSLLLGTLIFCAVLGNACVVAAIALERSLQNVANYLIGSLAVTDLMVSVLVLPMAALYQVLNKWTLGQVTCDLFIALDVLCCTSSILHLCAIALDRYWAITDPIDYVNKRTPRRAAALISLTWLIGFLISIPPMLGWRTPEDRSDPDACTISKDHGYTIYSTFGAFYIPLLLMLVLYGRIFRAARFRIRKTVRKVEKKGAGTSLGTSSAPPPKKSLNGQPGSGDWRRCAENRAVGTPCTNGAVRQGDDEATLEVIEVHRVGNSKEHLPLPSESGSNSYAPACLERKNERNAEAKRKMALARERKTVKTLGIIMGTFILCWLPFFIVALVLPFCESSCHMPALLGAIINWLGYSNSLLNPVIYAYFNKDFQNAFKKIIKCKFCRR
Description: Antagonist activity against rat hippocampal tissue 5-hydroxytryptamine 1A receptor. Type of experiment: functional, tissue-based, Hippocampus.

Experiment [2] addresses Serotonin 2 (5-HT2) receptor (Rattus norvegicus, UniProt P30994+P08909+P14842). Description: Inhibitory activity against rat cortical 5-hydroxytryptamine 2 receptor. It counts as protein assay. A digest of the protocol:
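Cortical membranes from male Sprague–Dawley rats, incubated 15 min at 37 °C in 50 mM Tris pH 7.6 with 1.0 nM [3H]ketanserin and a range of drug concentrations. Nonspecific binding defined with 100 μM methysergide. Run by filtration and counting.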

Experiment [3] has as its target D(2) dopamine receptor (Rattus norvegicus) (UniProt P61169). The experiment can be described thus: Inhibitory activity against rat limbic tissue Dopamine receptor D2 at 1 uM concentration. It counts as tissue-based. As to conditions: Limbic system.
Experiment [4] concerns the target T2, 5-hydroxytryptamine receptor 1A (Rattus norvegicus) (UniProt P19327).
T2 sequence (whole entry): T1 sequence (P19327 whole entry)
Description: Inhibitory activity against 5-hydroxytryptamine 1A receptor of rat hippocampal tissue at 0.1 uM. Conditions: Hippocampus.

The target of experiment [5] is D(2) dopamine receptor (Rattus norvegicus) (UniProt P61169). The experiment can be described thus: Inhibitory activity against Dopamine receptor D2 of rat limbic tissue at 1 uM. As to conditions: Limbic system. Type of experiment: tissue-based.
The target in experiment [6] is T1, 5-hydroxytryptamine receptor 1A. Description: Inhibitory activity against 5-hydroxytryptamine 1A receptor of rat hippocampal tissue. It counts as tissue-based, Hippocampus. The procedure, abridged:
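Rat hippocampal membranes from male Sprague–Dawley rats (150–250 g), preincubated 10 min at 37 °C to remove endogenous 5-HT. Used at 0.4–0.6 mg protein with 1.5–1.8 nM [3H]8-OH-DPAT and a range of drug concentrations, 10 min at 37 °C, in 50 mM Tris pH 7.7 with 0.1% ascorbate, 10 μM pargyline and 4 mM CaCl2. Nonspecific binding defined with 1 μM 5-HT. Filtration, scintillation counting. Ki from duplicate assays, 95% CI.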

In the next experiment the target is D(2) dopamine receptor (Rattus norvegicus, UniProt P61169). Description: Inhibitory activity against rat limbic tissue Dopamine receptor D2. It counts as tissue-based, Limbic system. A digest of the protocol:
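Rat limbic membranes, handled as in the 5-HT2 assay: 15 min at 37 °C, 50 mM Tris pH 7.6, drug concentration range. 30 nM ketanserin in all tubes to block 5-HT2 sites. Nonspecific binding defined with 10 μM sulpiride. Filtration and counting.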

For experiment [7], the system named is Rattus norvegicus. Description: Induction of serotonin syndrome against male Sprague-Dawley CD rats following ip administration of the compound. It counts as functional. A digest of the protocol:
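Male Sprague–Dawley CD rats (150–250 g), group-housed and acclimated 1 week, given compound or vehicle ip, 8 per group. Forepaw treading, head weaving, tremor, hindlimb abduction, flat body posture and Straub tail each rated 0–3 (maximum 18) over the first 15 min. ED50 by nonlinear regression with inverse prediction.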

For experiment [8], the system named is Rattus norvegicus. The experiment can be described thus: Antagonistic activity against […] induced serotonin syndrome against male Sprague-Dawley CD rats following ip administration of the compound. Type of experiment: functional. A digest of the protocol: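 Rats were dosed ip with compound or vehicle (male Sprague–Dawley CD, 150–250 g, 8 per group), then challenged with 8-OH-DPAT 3 mg/kg ip. The six serotonin-syndrome behaviours were each rated 0–3 for a further 15 min. ED50 by nonlinear regression with inverse prediction.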

Experiment [9] has as its system Rattus norvegicus. The experiment can be described thus: Antagonistic activity against quipazine induced head shakes against male Sprague-Dawley CD rats following ip administration of the compound. It counts as functional. The procedure, abridged:
(§1)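 Male Sprague–Dawley CD rats (200–300 g), 8 per treatment, given compound or vehicle ip 30 min before quipazine 2.5 mg/kg ip or DOI 1.0 mg/kg ip. Rhythmic radial head shakes counted for 30 min after agonist. ED50 by nonlinear regression with inverse prediction.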

In experiment [10] the test system is Rattus norvegicus. The experiment can be described thus: Antagonistic activity antagonist DOI induced head shakes against male Sprague-Dawley CD rats following ip administration of the compound. It counts as functional. The procedure, abridged:
as §1

In experiment [11] the target is T2, 5-hydroxytryptamine receptor 1A (Rattus norvegicus). Description: Inhibitory activity against rat hippocampal tissue 5-hydroxytryptamine 1A receptor at 1 uM concentration. Type of experiment: tissue-based. As to conditions: Hippocampus.
Experiment [12] shares this target. Description: Inhibitory activity against rat hippocampal tissue 5-hydroxytryptamine 1A receptor at 0.1 uM concentration. It counts as tissue-based. Conditions: Hippocampus.

pKi: −log10 of the molar value.

D(2) dopamine receptor (Rattus norvegicus), sequence (P61169 whole entry): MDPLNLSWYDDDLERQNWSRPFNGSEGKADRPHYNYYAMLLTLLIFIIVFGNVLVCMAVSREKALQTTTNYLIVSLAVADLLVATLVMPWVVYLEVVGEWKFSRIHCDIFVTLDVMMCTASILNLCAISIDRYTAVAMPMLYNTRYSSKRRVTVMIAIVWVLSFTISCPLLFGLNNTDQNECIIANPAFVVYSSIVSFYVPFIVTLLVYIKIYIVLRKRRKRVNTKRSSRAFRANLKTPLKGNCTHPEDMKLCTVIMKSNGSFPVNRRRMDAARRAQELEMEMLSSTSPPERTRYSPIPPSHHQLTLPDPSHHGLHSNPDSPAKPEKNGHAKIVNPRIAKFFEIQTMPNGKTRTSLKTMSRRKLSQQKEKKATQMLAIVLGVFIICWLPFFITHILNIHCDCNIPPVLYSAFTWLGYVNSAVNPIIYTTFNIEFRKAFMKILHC
D(2) dopamine receptor, sequence (P61169 whole entry): as above

On to `COc1ccccc1N1CCN(CCNC(=O)NC23C[C@H]4C[C@@H](C2)C[C@@H](C3)C4)CC1`, for which, in experiment [1], the pKi (in general, the negative decadic logarithm of the Ki, by convention in mol/L) is 8.05. In experiment [2], the Ki (commonly a measure of affinity in units of concentration, obtained from inhibition or displacement) worked out at 0.038 µM. For the same molecule, the inhibition (in general, the change of the read-out against control, counted positive when it falls) in experiment [3] was 94%.

In the case of `C[C@@H](CN1CCN(Cc2ccccc2)CC1)NC(=O)C12C[C@H]3C[C@@H](C1)C[C@@H](C2)C3`, the inhibition in experiment [4] worked out at 0%.

Molecule `COc1ccccc1N1CCN(CCNC(=O)C23CC4C[C@@H](C[C@H]2C4)C3)CC1.Cl.Cl` had a pKi in experiment [1] of 9.62. The molecule also registered a Ki in experiment [2] of 0.0082 µM. The molecule further registered an inhibition in experiment [3] of 100%.

In the case of `COc1ccccc1N1CCN(CCCNC(=O)C23CC4C[C@@H](C[C@H]2C4)C3)CC1.Cl.Cl`, the pKi in [1] is 8.48. This molecule also showed a Ki in experiment [2] of 0.0435 µM. In [3], this molecule came in with an inhibition of 72%.

Molecule `Cc1cccc(N2CCN(C[C@H](C)NC(=O)C34C[C@H]5C[C@@H](C3)C[C@@H](C4)C5)CC2)c1C` yielded an inhibition in experiment [4] of 0%.

On to `O=C(NCCCN1CCN(c2ncccn2)CC1)NC12CC3CC(CC1C3)C2`, for which the results for the inhibition in experiment [5] and in [4] were 6% and 69%, respectively.

For the molecule `Cl.Cl.O=C(NCCN1CCN(c2ncccn2)CC1)C12C[C@H]3C[C@@H](C1)C[C@@H](C2)C3`, the pKi was 9.00 in experiment [6] and 6.78 at D(2) dopamine receptor. In experiment [2], this molecule yielded a Ki of 0.073 µM. Further, the ED50 (as a rule, the dose that gives a 50% effect, or the effect in half of the subjects) in the experiment on Rattus norvegicus [7] came out at 12.9 mg/kg; with Rattus norvegicus [8], 2.2 mg/kg; in the experiment with Rattus norvegicus [9] it was 0.6 mg/kg; with Rattus norvegicus [10] it was 1.8 mg/kg.

The molecule `COc1ccccc1N1CCN(C(=O)NC23C[C@H]4C[C@@H](C2)C[C@@H](C3)C4)CC1` showed an inhibition in experiment [11] of 0%.

As for `COc1ccccc1N1CCN(CCCOC(=O)C23C[C@H]4C[C@@H](C2)C[C@@H](C3)C4)CC1.Cl.Cl`, the pKi in experiment [1] is 8.07; at D(2) dopamine receptor it was 7.46. In experiment [2], this molecule had a Ki of 0.18 µM.

Take `COc1ccccc1N1CCN(CCC(=O)NC23C[C@H]4C[C@@H](C2)C[C@@H](C3)C4)CC1.Cl.Cl`: the pKi in experiment [1] was 8.05; on D(2) dopamine receptor, 7.03. This molecule also showed a Ki in experiment [2] of 0.077 µM.

For the molecule `COc1ccccc1N1CCN(CCOC(=O)C23C[C@H]4C[C@@H](C2)C[C@@H](C3)C4)CC1.Cl.Cl`, the values for the pKi (in experiment [1]; at D(2) dopamine receptor) were 8.60 and 7.87, respectively. In [2], this molecule displayed a Ki of 0.712 µM.

For `COc1ccccc1N1CCN(CCCNC(=O)NC23C[C@H]4C[C@@H](C2)C[C@@H](C3)C4)CC1.Cl.Cl`, the pKi was 9.00 in experiment [1] and 6.75 on D(2) dopamine receptor. Besides, in [2], the Ki turned out to be 0.348 µM.

Take `Cl.Cl.O=C(N[C@@H](Cc1ccccc1)CN1CCN(Cc2ccccc2)CC1)C12C[C@H]3C[C@@H](C1)C[C@@H](C2)C3`: the figures for the negative-log Ki (pKi) (in [1]; at D(2) dopamine receptor) were 9.15 and 5.47, respectively. In addition, the Ki in experiment [2] worked out at 1.89 µM.

For `O=C(OCCCN1CCN(c2cncc(Cl)n2)CC1)C12C[C@H]3C[C@@H](C1)C[C@@H](C2)C3`, in [12], the inhibition amounted to 5%.

`O=C(N[C@@H](Cc1ccccc1)CN1CCN(c2ncccn2)CC1)C12C[C@H]3C[C@@H](C1)C[C@@H](C2)C3`: the pKi in experiment [1] was 9.00; on D(2) dopamine receptor it was 5.77. This molecule also showed a Ki in experiment [2] of 1.36 µM.

Take `COc1ccccc1N1CCN(CCNC(=O)C23C[C@H]4C[C@@H](C2)C[C@@H](C3)C4)CC1.Cl.Cl`: the pKi in experiment [1] was 9.00; on D(2) dopamine receptor, 7.62. Also, in experiment [2], the Ki stood at 0.274 µM.

As for `O=C(OCCCN1CCN(c2ncccn2)CC1)C12CC3C[C@@H](C[C@H]1C3)C2`, the inhibition in experiment [4] is 12%.

`COc1ccccc1N1CCN(CCCNC(=O)C23C[C@H]4C[C@@H](C2)C[C@@H](C3)C4)CC1.Cl.Cl`: the pKi was 9.00 in [1] and 6.70 at D(2) dopamine receptor. Moreover, in [2], the Ki stood at 0.075 µM. Further, the ED50 is 9 mg/kg in the experiment with Rattus norvegicus [7], 5.8 mg/kg with Rattus norvegicus [8], 4.5 mg/kg with Rattus norvegicus [9] and 4.4 mg/kg with Rattus norvegicus [10].

Molecule `COc1ccccc1N1CCN(CCCNC(=O)CC23C[C@H]4C[C@@H](C2)C[C@](C)(C4)C3)CC1` had a pKi in experiment [1] of 8.36. For the same molecule, the inhibition in experiment [3] came to 79%.

As for `Cl.Cl.O=C(N[C@H](Cc1ccccc1)CN1CCN(Cc2ccccc2)CC1)C12C[C@H]3C[C@@H](C1)C[C@@H](C2)C3`, the results for the pKi (in experiment [1]; on D(2) dopamine receptor) were 8.64 and 5.85, respectively. The same molecule showed a Ki in experiment [2] of 0.722 µM.

In experiment [1], `COc1ccccc1N1CCN(CCNC(=O)CC23C[C@H]4C[C@@H](C2)C[C@](C)(C4)C3)CC1` showed a pKi of 7.96. In experiment [3], this molecule had an inhibition of 70%.

`O=C(NC12C[C@H]3C[C@@H](C1)C[C@@H](C2)C3)OCCN1CCN(c2ncccn2)CC1`: in [4], the inhibition was 34%.

For the molecule `C[C@H](CN1CCN(c2ncccn2)CC1)NC(=O)C12C[C@H]3C[C@@H](C1)C[C@@H](C2)C3`, the pKi was 8.96 in [1] and 6.82 on D(2) dopamine receptor. The Ki in [2] stood at 0.961 µM.

Take `Cl.Cl.O=C(OCCN1CCN(c2ncccn2)CC1)C12C[C@H]3C[C@@H](C1)C[C@@H](C2)C3`: the figures for the pKi (in experiment [1]; at D(2) dopamine receptor) were 8.07 and 6.15, respectively. This molecule also displayed a Ki in [2] of 2.18 µM.

With `Cc1cccc(N2CCN(C[C@@H](C)NC(=O)C34C[C@H]5C[C@@H](C3)C[C@@H](C4)C5)CC2)c1C`, in experiment [4], the inhibition amounted to 0%.

For the origin of these results see ChEMBL document CHEMBL1132497, “Synthesis and SAR of adatanserin: novel adamantyl aryl- and heteroarylpiperazines with dual serotonin 5-HT(1A) and 5-HT(2) activity as potential anxiolytic and antidepressant agents” (J Med Chem, 1999).
